Source: PubChem BioAssay
Diaph act CS: activates diaphorase or chemically reduces, flagging diaphorase assay artifacts | Diaphorase/resazurin coupled assay, resorufin fluorescence, 16 min; stronger effect = higher value; 1 = vehicle wells, 0 = NADH-free wells | activation factor at 20 µM | 190,000 compounds, 0.005% hits | AID 1229;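 active means diaphorase activity raised at least twofold by the compound at 20 µM; inactive means activation factor below 2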
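Assay system: Purified diaphorase enzyme from Clostridium kluyveri | Amount: Enzyme 0.07 U/mL final | Dosing: Compound 20 µM once, DMSO 1% | Timing: 16 min reaction at room temperature | Detection: Fluorescence, excitation 544 nm and emission 590 nm | Evaluation: Higher resorufin formation from activation or reduction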
PMI act: phosphomannose isomerase (human) activation; purified human PMI, coupled resazurin fluorescence, 20 min; stronger effect = higher value; 1 = vehicle control, 0 substrate-free wells; activation factor at 20 µM; 190,000 compounds, 0.005% hits; AID 1214;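 active means activation factor of 2 or more at 20 µM, relative to plate controls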
PMI act hi M6P: PMI (human) activation, high substrate; activation factor at 20 µM; 190,000 compounds, 0.34% hits; coupled PMI enzyme assay, resazurin fluorescence, 20 min; stronger effect = higher value; 1 = untreated enzyme, 0 = substrate-free blank; AID 1216;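 active means activation factor of 2 or more at 20 µM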
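Test system – human PMI in coupled enzyme assay · Timing – 20 min incubation at room temperature · Detection – Diaphorase-driven resazurin-to-resorufin fluorescence, excitation 544, emission 590 nm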
Diaph inh CS: diaphorase inhibition or chemical oxidation counter-screen; diaphorase resazurin-to-resorufin fluorescence, NADH, 16 min; bacterial (C. kluyveri) enzyme, not human; inhibition, % at 20 µM; 190,000 compounds, 0.69% hits; AID 1217;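 active means primary screen inhibition at 20 µM above a set limit, cut at about 50% in these data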;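 further: plate controls were DMSO with full reaction for no effect and wells lacking NADH for full effect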
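Test system: diaphorase enzyme from Clostridium kluyveri; amount: diaphorase at 0.14 U/mL in enzyme working solution; detection: fluorescence of resorufin formed from resazurin, Ex 544/Em 590 nm; times: reaction incubation of 16 min at room temperature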
FLuc act counter: firefly luciferase counter-screen for stimulation assays; ATPlite luciferase biochemical, luminescence, 10 min; 0 = ATP-free wells, 1 = DMSO control; activation factor at 10 µM; 200,000 tested, under 10 active;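 active means luciferase activation factor, scaled between plate controls, of at least 2 with compound at 10 µM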
Target sequence (P08659 whole entry, looked up): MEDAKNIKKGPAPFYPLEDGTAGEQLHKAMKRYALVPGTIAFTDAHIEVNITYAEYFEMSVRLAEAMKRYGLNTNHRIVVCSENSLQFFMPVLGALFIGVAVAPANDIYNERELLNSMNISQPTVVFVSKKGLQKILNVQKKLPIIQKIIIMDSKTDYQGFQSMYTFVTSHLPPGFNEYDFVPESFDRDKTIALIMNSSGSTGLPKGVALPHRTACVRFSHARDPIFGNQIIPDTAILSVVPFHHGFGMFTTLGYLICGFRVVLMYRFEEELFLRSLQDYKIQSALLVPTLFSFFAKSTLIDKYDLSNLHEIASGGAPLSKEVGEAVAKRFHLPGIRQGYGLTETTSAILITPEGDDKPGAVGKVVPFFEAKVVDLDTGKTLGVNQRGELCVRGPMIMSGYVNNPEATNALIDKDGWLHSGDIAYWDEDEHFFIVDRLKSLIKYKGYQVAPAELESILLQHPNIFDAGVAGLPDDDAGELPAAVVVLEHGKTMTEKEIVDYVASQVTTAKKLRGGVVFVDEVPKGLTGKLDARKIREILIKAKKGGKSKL
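Assay system: Luciferase/luciferin detection reagent, cell-free biochemical luciferase assay / Also added: ATP substrate / Schedule: 10 min at ambient temperature / Measured by: luminescence measurement of luciferase light output / Benchmarks: low control with PBS replacing ATP, high control enzyme plus ATP without compound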
FLuc inhib CS: Photinus pyralis luciferase inhibition counter-screen. P08659. ATPLite firefly luciferase biochemical luminescence, 10 min. inhibition, % at 10 µM. 200,000 compounds, 1.5% hits. AID 1006;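 active means inhibition above about 50% when tested at 10 µM, limit read from the data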
* hit, by the source's call; / = no result shown. Shown are actives, neighbours in structure and some others; about 2.5% of the full set was active somewhere.

SMILES	Diaph act CS	PMI act	PMI act hi M6P	Diaph inh CS	FLuc act counter	FLuc inhib CS
O=[N+]([O-])c1cc(Cl)ccc1-c1nc(-c2ccncc2)no1	0.9	1	1	7	0.8	16
Cc1c([N+](=O)[O-])cc(C(=O)Nc2ccc(Cc3ccncc3)cc2)cc1[N+](=O)[O-]	0.9	1	1	13	1.1	-5
COc1ccc(/C=C/C(=O)c2c(O)cc(C)oc2=O)c(OC)c1	1	1	1	0	0	95*
Cc1ccccc1-c1nc2sc3c(c2c(=O)n1N)CCCC3	0.9	0.8	0.9	15	0.9	6
O=C(CSc1ncnc2sc3c(c12)CCCCC3)NCc1ccco1	0.9	1	1.1	13	1	2
CCCSc1cc(NCCOC(C)=O)c([N+](=O)[O-])c2nonc12	0.6	0.7	0.4	36	1	-2
O=C(CSc1ncccc1C(=O)O)c1cccc(C(F)(F)F)c1	1	1.7	2.2*	3	0.9	8
CC(=O)c1ccc2c(c1)C1C=CCC1C(c1ccncc1)N2 (configuration not stated)	0.8	1.1	0.8	20	1	-1
O=C(C1CCCN(Cc2nc(-c3ccc(Cl)cc3)no2)C1)N1CCOCC1 (configuration not stated)	0.9	1	1	6	1.1	-7
CCC(C)c1ccc(NC(=O)C/C(C)=N/NC(=O)c2cnccn2)cc1 (configuration not stated)	0.8	1	1	17	1	-1
c1csc(C2=NNC(=NC3CCCCC3)SC2)c1	1.1	1	1.1	-11	0.3	74*
COc1cc(C(=O)N2CCN(C(=O)COc3ccc4ccccc4c3)CC2)cc(OC)c1OC	0.8	1	0.8	16	0.7	32
O=C(C1CCCO1)N1CCN(Cc2c(O)ccc3ccccc23)CC1 (configuration not stated)	0.4	0.6	0.7	56*	1	-4
Cc1ccc(-n2c(CNc3ccc(F)cc3)nnc2SCC(=O)O)cc1	1.1	1.1	1.1	-10	1	-4
Cc1ccccc1/C(N)=N/OC(=O)c1cccs1	0.9	0.9	0.9	10	0.3	69*
Cc1c(NC(=O)COC(=O)C23CC4CC(CC(Br)(C4)C2)C3)c(=O)n(-c2ccccc2)n1C	0.9	1	1	7	1	-3
CCNC(=O)CSc1nnc(-c2ccccc2Br)n1-c1cccc(C(F)(F)F)c1	1	0.9	1.1	3	1	-3
CC1CCC(NC(=O)c2ccc3nc[nH]c3c2)CC1 (configuration not stated)	1	1	1	2	1	0
O=C1c2c(O)cc(O)cc2O[C@H](c2ccc(O)c(O)c2)[C@@H]1O	0.5	0.5	0.9	54*	1	-3
Cc1ccc(/C=N/NS(=O)(=O)c2ccc([N+](=O)[O-])cc2)o1	0.9	1.3	1.2	11	1.1	-8
N#Cc1c(-c2ccco2)cc(-c2cccnc2)nc1N	0.5	0.8	0.6	52*	1	-1
O=C1NC2(CCC3(CC2)OCCO3)NN1c1ccccc1	0.8	1.6	2.3*	17	1.1	-5
CC1(C)CC(CCC(=O)NC(=S)Nc2ccccc2Cl)C(=O)O1 (configuration not stated)	0.9	1	1	7	1	-4
Nc1ccc(/C=C/C(=O)c2ccco2)cc1	0.9	0.9	0.8	13	0.5	55*
CC(=O)Nc1ccc(C(=O)N/N=C/c2cccnc2)cc1	1	1.2	1.3	0	1.1	-10
SMILES	Diaph act CS	PMI act	PMI act hi M6P	Diaph inh CS	FLuc act counter	FLuc inhib CS
CCOc1ccc(-c2nc(-c3ccccc3C)no2)cc1	0.9	0.9	0.9	13	0.5	54*
CCCOc1cccc(-c2cc(C(=O)NNC(=S)NCC)c3ccccc3n2)c1	1	1.1	1.1	-1	0.5	48
O=C(O)Cc1ccc2sc(-c3ccccc3)nc2c1	0.8	1	0.9	23	0.6	43
Cc1ccc(NCc2nnc(SCC(=O)O)n2-c2ccc(C)cc2)cc1	/	/	/	/	0.2	82*
Cc1cccc(C)c1N1CCN(C(=O)N2CCCCC2)CC1	0.9	1.6	2*	10	1.1	-7
CCNC(=S)NNC(=O)c1csc2c1CCC(C)C2 (configuration not stated)	1.1	1.1	1.1	-6	1	-2
Cc1cccc(C(=O)N/N=C/c2ccccn2)c1	0.8	0.9	0.9	18	0.5	51*
O=C(Nc1ccc(N2CCCCC2)cc1)c1ccc2ccccc2n1	0.9	1	0.9	6	0.5	54*
O=C(Nc1ccccc1C(=O)O)c1ccc(Cl)c(S(=O)(=O)N2CCOCC2)c1	0.9	1.2	1.2	10	0.4	60*
Cc1ccc(-c2n[nH]c(=S)n2/N=C/C=C/c2ccccc2[N+](=O)[O-])cc1	0.4	0.9	1	55*	1	-4
Cc1cc(C(=O)COC(=O)c2ccc(O)cc2)c(C)n1Cc1ccco1	0.8	0.7	0.9	18	0.8	24
N#Cc1c(-c2ccco2)cc(-c2ccccn2)nc1N	0.7	0.8	0.8	26	1	-2
Nc1ccc2oc(-c3cc(Br)ccc3Cl)nc2c1	0.7	0.8	0.5	29	1	2
Cc1nc2c(c(=O)n1CCC1=CCCCC1)c1nc3ccccc3nc1n2/N=C/c1ccco1	0.3	1	0.8	70*	1	-4
Cc1ccc(NC(=O)c2c(Cl)n(C)c3ccccc23)cc1	0.9	1	0.9	6	0.7	34
CC1CCCC2(C1)NC(=S)N(c1ccccc1)N2 (configuration not stated)	1	1.5	2.7*	3	1	0
CCOCCCNC(=O)c1ccc(N2CCCC2)c(NS(=O)(=O)c2ccc(C)cc2)c1	0.9	1.5	1.5	11	1	2
Cc1cccc(/C(N)=N/OC(=O)c2ccc(Br)o2)c1	0.8	0.9	0.8	21	0.3	67*
CCC1=NN2C(=N)/C(=C\c3cccn3-c3cccc(Cl)c3)C(=O)N=C2S1	0.4	0.9	1	59*	1.1	-7
Cc1ccc(Nc2nc(CSc3nnc(-c4ccc(F)cc4)n3C)cs2)cc1	0.8	0.9	0.9	17	0.2	84*
CC(C)(C)c1ccc(C(=O)Nc2cccc([N+](=O)[O-])c2)cc1	1	1	1	5	0.3	72*
COc1ccc(C(=O)Nc2ccccc2C(=O)N/N=C/c2ccco2)cc1	1	1	1.1	-3	0	97*
